Measurements published in ChEMBL document CHEMBL1155442, “Click chemistry approach to new N-substituted aminocyclitols as potential pharmacological chaperones for Gaucher disease” (J Med Chem, 2010).
Activity calls are given as the source filed them. No cut-off for these calls is given here.

Key:
[1] = target: T1, Lysosomal acid glucosylceramidase (Homo sapiens) (UniProt P04062); experiment: Binding affinity to recombinant beta-glucocerebrosidase assessed as enzymatic activity at 100 uM after 20 mins by thermal stabilization assay relative to control
T1 sequence (whole entry): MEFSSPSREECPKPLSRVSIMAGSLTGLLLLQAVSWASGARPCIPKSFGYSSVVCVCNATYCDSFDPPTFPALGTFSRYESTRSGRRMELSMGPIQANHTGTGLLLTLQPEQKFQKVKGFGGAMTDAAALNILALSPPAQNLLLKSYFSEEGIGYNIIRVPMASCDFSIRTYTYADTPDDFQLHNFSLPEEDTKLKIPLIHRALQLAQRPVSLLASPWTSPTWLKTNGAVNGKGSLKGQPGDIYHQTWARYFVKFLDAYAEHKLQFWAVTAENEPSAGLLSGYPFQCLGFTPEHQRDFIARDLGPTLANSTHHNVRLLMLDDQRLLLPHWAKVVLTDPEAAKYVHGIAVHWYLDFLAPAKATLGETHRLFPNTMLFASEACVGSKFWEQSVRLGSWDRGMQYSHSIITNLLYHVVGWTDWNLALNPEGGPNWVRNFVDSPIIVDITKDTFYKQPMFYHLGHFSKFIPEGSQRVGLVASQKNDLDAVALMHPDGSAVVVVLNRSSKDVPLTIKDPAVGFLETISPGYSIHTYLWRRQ

[2] = system: Saccharomyces cerevisiae; experiment: Inhibition of yeast alpha-glucosidase at 0.1 mM
[3] = Cytotoxicity against human fibroblast at 300 uM after 24 hrs by MTT assay; format: cell-based
[4] = Dissociation constant, pKa of the compound; format: physicochemical
[5] = target: T1, Lysosomal acid glucosylceramidase (Homo sapiens); experiment: Binding affinity to recombinant beta-glucocerebrosidase assessed as enzymatic activity at 100 uM after 60 mins by thermal stabilization assay relative to control
[6] = target: T1, Lysosomal acid glucosylceramidase (Homo sapiens); experiment: Binding affinity to recombinant beta-glucocerebrosidase assessed as enzymatic activity at 150 uM after 40 mins by thermal stabilization assay relative to control
[7] = system: Glucosylceramide synthase (Homo sapiens); experiment: Inhibition of glucosylceramide synthase in human A549 cells at 250 uM after 35 mins by fluorescence-coupled HPLC analysis
[8] = target: T1, Lysosomal acid glucosylceramidase (Homo sapiens); experiment: Binding affinity to recombinant beta-glucocerebrosidase assessed as enzymatic activity at 50 uM after 60 mins by thermal stabilization assay relative to control
[9] = system: Oryza sativa; experiment: Inhibition of rice alpha-glucosidase at 0.1 mM
[10] = target: T1, Lysosomal acid glucosylceramidase (Homo sapiens); experiment: Binding affinity to recombinant beta-glucocerebrosidase assessed as enzymatic activity at 50 uM after 40 mins by thermal stabilization assay relative to control
[11] = target: T2, Beta-galactosidase (Bos taurus) (UniProt Q58D55); experiment: Inhibition of bovine liver beta-galactosidase at 0.1 mM
T2 sequence (whole entry): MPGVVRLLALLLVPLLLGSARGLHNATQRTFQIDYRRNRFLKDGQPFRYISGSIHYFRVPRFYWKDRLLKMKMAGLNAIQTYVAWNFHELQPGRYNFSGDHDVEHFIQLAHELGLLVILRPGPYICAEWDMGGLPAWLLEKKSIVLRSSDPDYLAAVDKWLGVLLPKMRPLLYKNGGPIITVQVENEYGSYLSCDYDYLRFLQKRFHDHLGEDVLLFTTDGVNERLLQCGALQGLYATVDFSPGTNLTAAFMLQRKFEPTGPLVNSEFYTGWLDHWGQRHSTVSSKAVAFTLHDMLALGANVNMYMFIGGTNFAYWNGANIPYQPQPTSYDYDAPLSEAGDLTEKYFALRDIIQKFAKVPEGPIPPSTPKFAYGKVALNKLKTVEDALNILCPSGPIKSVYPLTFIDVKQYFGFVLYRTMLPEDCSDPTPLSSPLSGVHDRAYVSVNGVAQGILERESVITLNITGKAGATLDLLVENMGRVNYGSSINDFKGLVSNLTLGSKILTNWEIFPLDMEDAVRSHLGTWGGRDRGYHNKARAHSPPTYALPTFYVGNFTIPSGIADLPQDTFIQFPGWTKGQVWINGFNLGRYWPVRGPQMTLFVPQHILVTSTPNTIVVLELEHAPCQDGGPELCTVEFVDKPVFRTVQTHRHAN

[12] = target: T3, Lysosomal acid glucosylceramidase (Homo sapiens, UniProt P04062); experiment: Inhibition of recombinant beta-glucocerebrosidase after 10 mins by fluorimetry
T3 sequence (P04062 whole entry): T1 sequence (whole entry)
Method in brief: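 Imiglucerase (0.1 mg/mL stock) in McIlvaine buffer, pH 5.2 or 7.4, with 0.2% sodium taurocholate and 0.1% Triton X-100. Preincubated 30 min at 37 °C with or without inhibitor. Then 4 mM 4-methylumbelliferyl-β-D-glucopyranoside added for 10 min at 37 °C. Stopped with glycine/NaOH pH 10.6; 4-MU read at ex 355/em 460 nm. IC50 from % activity vs log[I], at least five concentrations.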

[13] = target: T1, Lysosomal acid glucosylceramidase (Homo sapiens); experiment: Binding affinity to recombinant beta-glucocerebrosidase assessed as enzymatic activity at 50 uM after 20 mins by thermal stabilization assay relative to control
[14] = target: T1, Lysosomal acid glucosylceramidase (Homo sapiens); experiment: Binding affinity to recombinant beta-glucocerebrosidase assessed as enzymatic activity at 150 uM after 20 mins by thermal stabilization assay relative to control
[15] = target: T1, Lysosomal acid glucosylceramidase (Homo sapiens); experiment: Inhibition of beta-glucocerebrosidase in human fibroblast at 50 uM after 24 hrs by fluorescence assay
Method in brief: (§1)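 Wild-type human fibroblasts exposed to compound for 24 h (10, 20 or 50 μM, as listed) with 5 mM substrate. Cellular GCase activity then measured.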

[16] = system: Oryza sativa; experiment: Inhibition of rice alpha-galactosidase at 0.1 mM
[17] = target: T1, Lysosomal acid glucosylceramidase (Homo sapiens); experiment: Binding affinity to recombinant beta-glucocerebrosidase assessed as enzymatic activity at 100 uM after 40 mins by thermal stabilization assay relative to control
[18] = target: T3, Lysosomal acid glucosylceramidase; experiment: Competitive inhibition of beta-glucocerebrosidase at pH 5.2 by Lineweaver-Burke plot analysis
[19] = target: T1, Lysosomal acid glucosylceramidase (Homo sapiens); experiment: Binding affinity to recombinant beta-glucocerebrosidase assessed as enzymatic activity at 150 uM after 60 mins by thermal stabilization assay relative to control
[20] = system: Prunus dulcis; experiment: Inhibition of sweet almond beta-glucosidase at 0.1 mM
[21] = target: T3, Lysosomal acid glucosylceramidase; experiment: Inhibition of recombinant beta-glucocerebrosidase at pH 5.2 after 10 mins by fluorimetry
[22] = target: T3, Lysosomal acid glucosylceramidase; experiment: Inhibition of recombinant beta-glucocerebrosidase at pH 7.4 after 10 mins by fluorimetry
[23] = target: T1, Lysosomal acid glucosylceramidase (Homo sapiens); experiment: Binding affinity to recombinant beta-glucocerebrosidase assessed as enzymatic activity at 25 uM after 20 mins by thermal stabilization assay relative to control
Method in brief: (§2)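 Recombinant GCase (imiglucerase, 2 mg/mL aliquots) held at pH 7.4 and 48 °C with 0 (control) or 10–150 μM compound. At 20, 40 or 60 min, acetate-phosphate buffer (pH 5.0) and 4 mM 4-methylumbelliferyl β-D-glucoside in McIlvaine pH 5.2 added. Incubated 10 min at 37 °C with 0.1% Triton X-100 and 0.2% taurodeoxycholic acid. Stopped with glycine pH 10.6; 4-MU fluorescence read. Activity expressed relative to enzyme at 37 °C.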

[24] = target: T1, Lysosomal acid glucosylceramidase (Homo sapiens); experiment: Binding affinity to recombinant beta-glucocerebrosidase assessed as enzymatic activity at 25 uM after 40 mins by thermal stabilization assay relative to control; method in brief: as §2
[25] = target: T1, Lysosomal acid glucosylceramidase (Homo sapiens); experiment: Binding affinity to recombinant beta-glucocerebrosidase assessed as enzymatic activity at 10 uM after 20 mins by thermal stabilization assay relative to control; method in brief: as §2
[26] = target: T1, Lysosomal acid glucosylceramidase (Homo sapiens); experiment: Binding affinity to recombinant beta-glucocerebrosidase assessed as enzymatic activity at 25 uM after 60 mins by thermal stabilization assay relative to control; method in brief: as §2
[27] = target: T1, Lysosomal acid glucosylceramidase (Homo sapiens); experiment: Binding affinity to recombinant beta-glucocerebrosidase assessed as enzymatic activity at 10 uM after 60 mins by thermal stabilization assay relative to control; method in brief: as §2
[28] = target: T1, Lysosomal acid glucosylceramidase (Homo sapiens); experiment: Inhibition of beta-glucocerebrosidase in human fibroblast at 10 uM after 24 hrs by fluorescence assay; method in brief: as §1
[29] = Selectivity index, ratio of CC50 for human fibroblast to Ki for beta-glucocerebrosidase
[30] = target: T1, Lysosomal acid glucosylceramidase (Homo sapiens); experiment: Inhibition of beta-glucocerebrosidase in human fibroblast at 20 uM after 24 hrs by fluorescence assay; method in brief: as §1
[31] = target: T1, Lysosomal acid glucosylceramidase (Homo sapiens); experiment: Binding affinity to recombinant beta-glucocerebrosidase assessed as enzymatic activity at 10 uM after 40 mins by thermal stabilization assay relative to control; method in brief: as §2
[32] = target: T1, Lysosomal acid glucosylceramidase (Homo sapiens); settings: 0.1 to 0.25 uM

Structure (SMILES)	fold change (FC) [1]	inhibition [2]	Activity [3]	pKa [4]	fold change (FC) [5]	fold change (FC) [6]	fold change (FC) [8]	inhibition [9]	fold change (FC) [10]	inhibition [11]	IC50 [12] [µM]	fold change (FC) [13]	fold change (FC) [14]	inhibition [15] [%]	inhibition [16]	fold change (FC) [17]	Ki [18] [µM]	fold change (FC) [19]	inhibition [20]	IC50 [21] [µM]	also measured
CCCCCCCCCCCn1cc(CCN[C@H]2[C@H](O)[C@@H](O)[C@H](O)[C@@H](O)[C@@H]2O)nn1	2.55	inactive	Non-toxic	9.1	11.6	4.79	9.63	inactive	5.98	inactive	25.7	2.43	2.5	50	inactive	6.7	20.2	5.3	inactive	25.4	inhibition [7]: 30%; IC50 [22]: 4.9 µM
CCCCCCCCCCn1cc(CN[C@H]2[C@H](O)[C@@H](O)[C@H](O)[C@@H](O)[C@@H]2O)nn1	2.91	inactive	Non-toxic	7.1	20.9	10.5	17.2	inactive	8.33	inactive	0.0933	2.7	3.24	90	inactive	8.88	0.09	25.9	inactive	0.1	fold change (FC) [23]: 2.21; fold change (FC) [24]: 5.95; fold change (FC) [25]: 1.55; fold change (FC) [26]: 10.2; fold change (FC) [27]: 4.19; inhibition [28]: 58%; Selectivity Index [29]: >=3300; inhibition [30]: 71%; IC50 [22]: 0.09 µM; fold change (FC) [31]: 3.56; inhibition [32]: Active
